This note sets out measurements from ChEMBL document CHEMBL2016475, “Discovery of small molecule HIV-1 integrase dimerization inhibitors” (Bioorg Med Chem Lett, 2012).

Active and inactive are the calls of the source. No cut-off for these calls is given here.

Chain of Human immunodeficiency virus type 1 integrase (Human immunodeficiency virus 1) (Q7ZJM1 as listed by the source): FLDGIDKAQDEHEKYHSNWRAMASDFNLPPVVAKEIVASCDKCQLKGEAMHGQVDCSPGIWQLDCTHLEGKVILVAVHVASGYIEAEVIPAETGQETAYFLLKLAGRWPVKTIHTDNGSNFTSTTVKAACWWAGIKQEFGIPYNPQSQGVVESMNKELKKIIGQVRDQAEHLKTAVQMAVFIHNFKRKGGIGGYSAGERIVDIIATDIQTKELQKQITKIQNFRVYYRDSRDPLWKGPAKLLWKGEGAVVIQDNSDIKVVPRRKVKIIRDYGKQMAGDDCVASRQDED

In the first experiment the target is T1, Human immunodeficiency virus type 1 integrase (Human immunodeficiency virus 1, UniProt Q7ZJM1). Kind of experiment: Inhibition of HIV1 integrase using oligodeoxynucleotide as substrate after 1 hr by ELISA. In general terms: In an ELISA, binding on a coated surface is turned into a signal by an enzyme label.
T1 sequence (Q7ZJM1 whole entry): as the sequence (Q7ZJM1 as listed by the source) above
In general, IC50 refers to the concentration that gives 50% inhibition. A higher IC50 goes with weaker potency. The compound `COc1ccc(CCNC(=O)C/C(C)=N/NC(=O)c2cc3ccccc3cc2O)cc1OC` had an IC50 of 79 µM.

A further experiment concerns the target T1, Human immunodeficiency virus type 1 integrase. Kind of experiment: Inhibition of GST-tagged HIV1 integrase and C-terminal His6-tagged HIV1 integrase dimerization after 3 hrs by AlphaScreen-based dimerization assay. An outline of the steps: (§1)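 AlphaScreen proximity assay. GST-tagged HIV-1 IN is mixed with His6-tagged IN and incubated so monomers exchange between pre-existing dimers, giving a steady-state mix of homo- and GST/His6 heterodimers. Photon counts are normalized to DMSO and blank controls and expressed as normalized signal (%). Dose–response curves give the IC50, and single-concentration tests give percent inhibition.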
Background: Bead proximity is the source of the signal in Alpha formats.
In the case of `COc1ccc(CCNC(=O)C/C(C)=N/NC(=O)c2cc3ccccc3cc2O)cc1OC`, inhibition was half-maximal at 38.4 µM (IC50).
For the compound `COc1ccc(CNC(=O)C/C(C)=N/NC(=O)c2cc3ccccc3cc2O)cc1`, the IC50 came out at 128 µM.

For the next experiment, the target named is Human immunodeficiency virus type 1 integrase (Human immunodeficiency virus 1) (UniProt Q7ZJM1). Kind of experiment: Inhibition of GST-tagged HIV1 integrase and C-terminal His6-tagged HIV1 integrase dimerization at 100 uM after 3 hrs by AlphaScreen-based dimerization assay. An outline of the steps:
as §1
In general, inhibition refers to the drop in the measured response relative to a control, in per cent. Take `C/C(CC(=O)Nc1ccc(OCc2ccccc2)cc1)=N\NC(=O)c1cc2ccccc2cc1O`: the inhibition was 54%.
Consider `Cc1ccc(C2(O)CCN(CCNC(=O)Cc3cccc(C)c3)CC2)cc1`, for which the inhibition entry is “inactive”.
Same read-out and setting: next, `O=C(N/N=C/c1ccc(Sc2ccccn2)o1)c1cc2ccccc2cc1O`: 30%.
Same read-out and setting: next, `CCn1c2ccccc2c2cc(NC(=O)/C=C(\C)NNC(=O)Cc3cccc4ccccc34)ccc21`: “inactive”.
On the same count and under the same terms, next, `COc1ccc(C(=O)N/N=C(\C)CC(=O)NCc2ccccc2)cc1OC`: “inactive”; `COc1cccc2[nH]c(C(=O)NCCC(=O)Nc3nc4ccccc4s3)cc12`: “inactive”.
Regarding `C/C(CC(=O)Nc1ccc(Cl)c(Cl)c1)=N\NC(=O)c1cc2ccccc2cc1O`, the inhibition entry was “inactive”.
Compound `COc1ccc(CCNC(=O)C/C(C)=N/NC(=O)c2cc3ccccc3cc2O)cc1OC` showed an inhibition of 83%.
Still for that read-out and setting: next, `COc1ccc(CNC(=O)C/C(C)=N/NC(=O)c2cc3ccccc3cc2O)cc1`: 50%.
Consider `O=C(NCCNC(=O)c1cc2ccccc2cc1O)c1cc2ccccc2cc1O`, for which the inhibition entry is “inactive”.
`COc1cccc(-c2nc(C)c(C(=O)Nc3cc(C)ccc3O)s2)c1` displayed an inhibition of 32%.
On the same count and under the same terms, next, `COc1ccc(OC)c2[nH]c(C(=O)NCCCC(=O)Nc3ccc4c(c3)OCCO4)cc12`: 58%; `O=C(Nc1cccc(-c2cnc3ccccc3n2)c1)c1cc2ccccc2cc1O`: “inactive”.
For `CCc1ccc(O)c(NC(=S)NC(=O)COc2cc(C)c(Cl)c(C)c2)c1`, the inhibition turned out to be 23%.
The same measure, in the same setting: the result for `O=C(NCCNC(=O)c1cc2ccccc2o1)c1nc2ccccc2c(=O)[nH]1` reads “inactive”; that for `COc1ccc(OC)c2[nH]c(C(=O)NCCC(=O)NCCc3c[nH]c4ccccc34)cc12`, 73%; that for `O=C(NCCNC(=O)c1nc2ccccc2c(=O)[nH]1)c1ccc2ccccc2n1`, “inactive”.
On the same count and under the same terms, the result for `O=C(CNc1ccc2ccccc2c1)N/N=C/c1ccc(-c2ccc(Cl)cc2)o1` reads 49%.
In the case of `C[C@H](Oc1ccc2c(c1)CCC2)C(=O)NNC(=O)Nc1cccc([N+](=O)[O-])c1`, the inhibition result is “inactive”.
Take `O=C(N/N=C/c1ccc(-c2ccc(Cl)cc2Cl)o1)c1cc2ccccc2cc1O`: the inhibition amounted to 49%.
Still for that read-out and setting: the result for `COc1ccc(/C=C/C(=O)Nc2ncc(Cc3cccc(C)c3)s2)cc1` reads “inactive”.
On the same count and under the same terms, next, `Cc1cc(C)cc(OCC(=O)NNC(=O)c2ccc3ccccc3c2O)c1`: “inactive”.
In turn, `CC(CCc1ccccc1)NC(=O)c1ccc(NC(=O)C2COc3ccccc3O2)cc1` (stereo not drawn) displayed an inhibition of 14%.
Still for that read-out and setting: next, `Cc1ccc(C(=O)CCC(=O)Nc2nc3c(s2)CCc2c-3cnn2C)cc1C`: 13%; `COc1cccc2[nH]c(C(=O)NCCCC(=O)Nc3ccc4c(c3)OCCO4)cc12`: 50%.
